Experimental findings from ChEMBL document CHEMBL2202977, “Optimization and structure-activity relationships of a series of potent inhibitors of methicillin-resistant Staphylococcus aureus (MRSA) pyruvate kinase as novel antimicrobial agents” (Bioorg Med Chem, 2012) are described below.

In brackets after ≈: the same amount, converted by molar mass.

Data set [1] concerns the target Pyruvate kinase PKLR (Homo sapiens) (UniProt P30613). Nature of the data set: Inhibition of human pyruvate kinase R at 10 uM by LDH assay. In short, it runs like this: (§1)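 Selected compounds were tested against mammalian PK isoforms M1, M2, R and L at the highest concentration, 10 µM. Results are given as percent inhibition.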
The target of data set [2] is Pyruvate kinase PKM (Homo sapiens) (UniProt P14618). Put plainly: Inhibition of human pyruvate kinase M2 at 10 uM by LDH assay. In short, it runs like this:
as §1

In data set [3] the target is T1, Pyruvate kinase (Staphylococcus aureus (strain MRSA252)) (UniProt Q6GG09).
T1 sequence (whole entry): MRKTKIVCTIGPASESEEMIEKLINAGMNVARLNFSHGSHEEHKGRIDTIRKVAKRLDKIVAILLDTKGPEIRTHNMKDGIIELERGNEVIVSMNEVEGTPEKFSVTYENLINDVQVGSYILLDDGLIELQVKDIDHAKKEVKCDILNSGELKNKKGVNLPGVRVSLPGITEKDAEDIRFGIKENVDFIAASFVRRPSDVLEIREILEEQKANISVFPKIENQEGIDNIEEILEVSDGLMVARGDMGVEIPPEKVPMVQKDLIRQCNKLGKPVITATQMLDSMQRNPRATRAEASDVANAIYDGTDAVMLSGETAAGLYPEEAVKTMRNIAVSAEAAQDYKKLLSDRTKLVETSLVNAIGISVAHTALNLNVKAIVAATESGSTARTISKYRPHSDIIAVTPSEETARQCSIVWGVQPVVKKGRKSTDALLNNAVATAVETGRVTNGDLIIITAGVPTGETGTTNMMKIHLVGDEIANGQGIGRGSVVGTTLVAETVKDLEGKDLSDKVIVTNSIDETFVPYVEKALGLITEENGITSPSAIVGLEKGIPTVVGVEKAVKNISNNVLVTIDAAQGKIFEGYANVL
Nature of the data set: Inhibition of methicillin-resistant Staphylococcus aureus 252 pyruvate kinase at 10 uM by LDH assay. The settings on record: Staphylococcus aureus subsp. aureus MRSA252. The gist of the method:
(§2)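 MRSA pyruvate kinase activity was measured by a previously described procedure. IC50 was calculated from triplicate 15-point titrations, or averaged over n such determinations. Where no IC50 was obtained, the value is % inhibition at the highest concentration tested.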

Data set [4] addresses Pyruvate kinase PKM (Homo sapiens) (UniProt P14618). Put plainly: Inhibition of human pyruvate kinase M1 at 10 uM by LDH assay. In short, it runs like this:
as §1

For the next data set, the target named is T2, Pyruvate kinase (Staphylococcus aureus (strain MRSA252), UniProt Q6GG09).
T2 sequence (Q6GG09 whole entry): T1 sequence (whole entry)
Put plainly: Inhibition of methicillin-resistant Staphylococcus aureus 252 pyruvate kinase by LDH assay. Set-up: species or system Staphylococcus aureus subsp. aureus MRSA252. The gist of the method:
as §2

In data set [5] the target is Pyruvate kinase PKLR (Homo sapiens) (UniProt P30613). Put plainly: Inhibition of human pyruvate kinase L at 10 uM by LDH assay. In short, it runs like this:
as §1

Data set [6] has as its system Staphylococcus aureus. Nature of the data set: Antimicrobial activity against Staphylococcus aureus ATCC 29213 after 24 hrs broth microdilution method. It counts as functional. In short, it runs like this:
(§3)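 MIC taken as the minimum concentration giving >98% growth inhibition of the named S. aureus strain (RN4220, ATCC 25923 or ATCC 29213). Values are single determinations or averages of n determinations. Vancomycin was run as control.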
In general terms: Dilution methods test growth across graded concentrations, often in twofold steps.

Data set [7] concerns Staphylococcus aureus. Nature of the data set: Antimicrobial activity against Staphylococcus aureus ATCC 25923 after 24 hrs broth microdilution method. The format is functional. The gist of the method: as §3
The target in data set [8] is T1, Pyruvate kinase (Staphylococcus aureus (strain MRSA252)). Put plainly: Inhibition of methicillin-resistant Staphylococcus aureus 252 pyruvate kinase at 1 uM by LDH assay. The settings on record: Staphylococcus aureus subsp. aureus MRSA252. In short, it runs like this: as §2
Data set [9] has the same target. Nature of the data set: Inhibition of methicillin-resistant Staphylococcus aureus 252 pyruvate kinase at 0.5 uM by LDH assay. The settings on record: Staphylococcus aureus subsp. aureus MRSA252. The gist of the method:
as §2

Data set [10] concerns Staphylococcus aureus. Put plainly: Antimicrobial activity against Staphylococcus aureus RN4220 after 24 hrs broth microdilution method. The format is functional. The gist of the method:
as §3

Data set [11] has as its system THP-1. Put plainly: Cytotoxicity against human THP1 cells assessed as cell death at 25 uM after 24 hrs by MTS assay. The settings on record: thp-1, 24 h. It counts as cell-based. The gist of the method: (§4)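 THP-1 cells were exposed to test agent at 25 µM and 6.25 µM. Read-out was percentage of dead cells.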
On the technique in general: Tetrazolium dyes change colour on reduction, which living cells bring about.

For data set [12], the system named is THP-1. Put plainly: Cytotoxicity against human THP1 cells assessed as cell death at 6.25 uM after 24 hrs by MTS assay. It counts as cell-based. The note with it: thp-1, 24 h. In short, it runs like this:
as §4

Chain of Pyruvate kinase PKLR (Homo sapiens) (P30613 whole entry, looked up, canonical isoform): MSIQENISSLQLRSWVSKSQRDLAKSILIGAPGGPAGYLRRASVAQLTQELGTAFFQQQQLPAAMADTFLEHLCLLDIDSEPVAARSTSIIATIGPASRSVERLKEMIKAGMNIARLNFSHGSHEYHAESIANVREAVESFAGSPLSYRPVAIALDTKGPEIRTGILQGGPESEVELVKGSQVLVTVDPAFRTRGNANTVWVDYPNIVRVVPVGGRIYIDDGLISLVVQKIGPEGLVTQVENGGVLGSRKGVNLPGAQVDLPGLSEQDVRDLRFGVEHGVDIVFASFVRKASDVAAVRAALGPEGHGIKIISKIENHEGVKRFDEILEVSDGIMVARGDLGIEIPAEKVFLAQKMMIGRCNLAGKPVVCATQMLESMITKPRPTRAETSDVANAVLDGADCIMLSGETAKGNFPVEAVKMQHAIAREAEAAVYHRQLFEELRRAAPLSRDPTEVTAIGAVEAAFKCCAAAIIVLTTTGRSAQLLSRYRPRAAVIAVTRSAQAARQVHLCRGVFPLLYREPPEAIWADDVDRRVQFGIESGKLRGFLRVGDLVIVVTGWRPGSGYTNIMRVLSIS
Chain of Pyruvate kinase PKM (Homo sapiens) (P14618 2-531 limits assumed): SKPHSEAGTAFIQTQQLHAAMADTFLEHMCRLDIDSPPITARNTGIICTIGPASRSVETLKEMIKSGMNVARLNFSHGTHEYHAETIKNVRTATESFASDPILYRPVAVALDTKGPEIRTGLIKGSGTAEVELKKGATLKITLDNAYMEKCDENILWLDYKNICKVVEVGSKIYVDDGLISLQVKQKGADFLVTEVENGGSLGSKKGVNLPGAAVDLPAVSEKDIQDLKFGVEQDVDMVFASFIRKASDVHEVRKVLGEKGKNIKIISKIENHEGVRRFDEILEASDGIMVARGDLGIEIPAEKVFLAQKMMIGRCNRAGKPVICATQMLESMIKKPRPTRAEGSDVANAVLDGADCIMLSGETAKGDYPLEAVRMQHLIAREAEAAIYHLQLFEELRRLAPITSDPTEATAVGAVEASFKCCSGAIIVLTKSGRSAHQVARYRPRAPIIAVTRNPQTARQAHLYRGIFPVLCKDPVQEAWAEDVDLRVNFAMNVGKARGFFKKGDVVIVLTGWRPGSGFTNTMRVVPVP

The inhibition is the relative decrease from the control value, in per cent. As usually defined, the IC50 is the midpoint of a concentration-inhibition curve. For the molecule `CC/C(=N\NC(=O)c1cc2ccccc2cc1O)c1cc2cc(Br)ccc2[nH]1`, the inhibition is -3.4% in data set [1]; 3% in data set [2]; 99.6% in data set [3]; 5.6% in [4]; -0.2% in data set [5]. In addition, at Pyruvate kinase, the IC50 was 18 nM. In addition, the “MIC>98” value in the data set with Staphylococcus aureus [6] stood at 16 µg/mL (≈ 36.7 µM).
As to `CC(=NNC(=O)c1cc(Br)ccc1O)c1cc2cc(O)ccc2n1C` (mixture of isomers), the “MIC>98” value with Staphylococcus aureus [7] is above 64 µg/mL. Besides, the inhibition in [8] amounted to 54%.
For the molecule `CC(=NNC(=O)c1cc(Br)ccc1O)c1nc2ccccc2o1` (mixture of isomers), the inhibition in data set [9] came out at 26%. The “MIC>98” value in the data set on Staphylococcus aureus [6] was above 150 µg/mL.
Turning to `C/C(=N\NC(=O)c1cc(Br)ccc1O)c1cc2ccc(Br)cc2[nH]1`, the “MIC>98” value in the data set with Staphylococcus aureus [7] was above 64 µg/mL. The same molecule came in with a half-inhibitory concentration (IC50) against Pyruvate kinase of 24 nM.
Take `C/C(=N\NC(=O)c1cc(Br)ccc1O)c1cc2cc(-c3ccccc3)ccc2[nH]1`: the “MIC>98” value against Staphylococcus aureus [10] is above 90 µg/mL. For the same molecule, the inhibition in [8] is 0%.
Consider `C/C(=N\NC(=O)c1cc(Br)ccc1O)c1cc2cccc(F)c2[nH]1`, for which the inhibition in data set [9] was 39%. For the same molecule, the “MIC>98” value in the data set on Staphylococcus aureus [10] was above 156 µg/mL.
At Pyruvate kinase, `CCOc1ccc(Br)cc1C(=O)N/N=C(\C)c1cc2ccccc2[nH]1` came in with a half-maximal inhibitory concentration (IC50) of 63 nM. Further, the “MIC>98” value against Staphylococcus aureus [6] is above 64 µg/mL.
For `CC/C(=N\NC(=O)c1cc2ccccc2cc1O)c1cc2c(F)c(F)c(F)cc2[nH]1` the same measures were 31 nM and above 64 µg/mL.
Regarding `Cn1c(/C(=N\NC(=O)c2cc(Br)ccc2O)C(C)(C)C)cc2ccccc21`, in data set [3], the inhibition was 0%. In addition, in the data set with Staphylococcus aureus [10], the “MIC>98” value was 10.7 µg/mL (≈ 25 µM). In addition, the Activity turned out to be 73% with THP-1 [11] and 25% in the data set with THP-1 [12].
Regarding `CCC(=NNC(=O)c1cc2ccccc2cc1O)c1cc2cc(Br)ccc2n1C` (mixture of isomers), the inhibition in data set [1] was -0.6%; in [2], -0.8%; in [3], 97.7%; in data set [4], 0%; in data set [5], -5.6%. The same molecule displayed a concentration for half-maximal inhibition (IC50) on Pyruvate kinase of 79 nM. Also, the “MIC>98” value in the data set with Staphylococcus aureus [6] is 1 µg/mL.
With `CC(C)(C)/C(=N/NC(=O)c1cc(Br)ccc1O)c1cc2ccccc2[nH]1`, the inhibition in data set [3] was 0%. Further, the “MIC>98” value in the data set with Staphylococcus aureus [10] is 83 µg/mL (≈ 200 µM). Also, the Activity was 50% with THP-1 [11] and 42% in the data set on THP-1 [12].
The molecule `CC(=NNC(=O)c1cc(Br)ccc1O)c1cc2c(F)c(F)c(F)cc2n1C` (mixture of isomers) registered a concentration for half-maximal inhibition (IC50) at Pyruvate kinase of 55 nM. Moreover, the “MIC>98” value in the data set on Staphylococcus aureus [6] came to 2 µg/mL.
With `CC(=NNC(=O)c1cc(Br)ccc1O)c1cc2ccccc2n1C` (mixture of isomers), the inhibition in data set [1] was 2.6%; in data set [2], 0.4%; in data set [3] it was 96.3%; in data set [4], -3.7%. The molecule also came in with an IC50 against Pyruvate kinase of 381 nM. Moreover, the “MIC>98” value against Staphylococcus aureus [6] was 7.7 µg/mL.
As to `C/C(=N\NC(=O)c1cc2ccccc2cc1O)c1cc2cc(Br)ccc2[nH]1`, half-maximal inhibition against Pyruvate kinase (IC50) was put at 26 nM. For the same molecule, in the data set with Staphylococcus aureus [6], the “MIC>98” value is above 64 µg/mL.
On to `Cn1c(C(=NNC(=O)c2cc(Br)ccc2O)c2ccccc2)cc2ccccc21` (mixture of isomers), for which the “MIC>98” value against Staphylococcus aureus [10] turned out to be 1.4 µg/mL. For the same molecule, the Activity in the data set on THP-1 [11] stood at 78%; in the data set on THP-1 [12] it was 19%. The molecule also registered an IC50 against Pyruvate kinase of 6040 nM.
In the case of `CC(=NNC(=O)c1ccc(Br)cc1O)c1cc2ccccc2n1C` (mixture of isomers), the inhibition in data set [9] turned out to be 61%. In addition, the “MIC>98” value in the data set with Staphylococcus aureus [10] was determined as 4.8 µg/mL.
`CCOCOc1ccccc1C(=O)N/N=C(\C)c1cc2cc(Br)ccc2[nH]1` yielded an IC50 against Pyruvate kinase of 251 nM. Moreover, the “MIC>98” value against Staphylococcus aureus [6] was above 64 µg/mL.
With `C/C(=N\NC(=O)c1cc(Br)ccc1O)c1cc2cc(O)ccc2[nH]1`, the “MIC>98” value against Staphylococcus aureus [7] was above 64 µg/mL. At Pyruvate kinase, this molecule gave an IC50 of 214 nM.
On to `C/C(=N\NC(=O)c1cc(Cl)ccc1O)c1cc2ccccc2[nH]1`, for which, in the data set on Staphylococcus aureus [10], the “MIC>98” value is above 64 µg/mL. Further, the inhibition in [8] worked out at 36%.
In the case of `COc1c(Br)cc(Br)cc1C(=O)N/N=C(\C)c1cc2ccccc2[nH]1`, the “MIC>98” value in the data set on Staphylococcus aureus [7] was above 93 µg/mL. Also, in data set [8], the inhibition was found to be 57%.
For the molecule `COc1ccc(Br)cc1C(=O)N(C)/N=C(\C)c1cc2ccccc2[nH]1`, the “MIC>98” value in the data set with Staphylococcus aureus [7] is above 80 µg/mL. The inhibition in [8] came out at 33%.
`C/C(=N\NC(=O)c1cc2ccccc2cc1O)c1cc2ccccc2[nH]1` gave a 50% inhibitory concentration (IC50) against Pyruvate kinase of 42 nM. Further, the “MIC>98” value in the data set on Staphylococcus aureus [6] is above 64 µg/mL.
`CCC(=NNC(=O)c1cc(Br)ccc1O)c1cc2cc(Br)ccc2n1C` (mixture of isomers) yielded an IC50 against Pyruvate kinase of 168 nM. Also, the “MIC>98” value against Staphylococcus aureus [6] was found to be 2 µg/mL.
For the molecule `O=C(NN=C(c1ccccc1)c1cc2ccccc2[nH]1)c1cc(Br)ccc1O`, the inhibition stood at 13.4% in [1]; 4.8% in data set [2]; 97.6% in data set [3]; 11.2% in data set [4]; 5.6% in data set [5]. Besides, the “MIC>98” value against Staphylococcus aureus [10] is 1.4 µg/mL (≈ 3.22 µM). The figures for the Activity with THP-1 [11] and in the data set with THP-1 [12] were 83% and 43%, respectively. The molecule further came in with an IC50 against Pyruvate kinase of 445 nM.
